Data set [1] has as its target T1, rat M1 (Rattus norvegicus, UniProt P08482).
T1 sequence (P08482 1-460): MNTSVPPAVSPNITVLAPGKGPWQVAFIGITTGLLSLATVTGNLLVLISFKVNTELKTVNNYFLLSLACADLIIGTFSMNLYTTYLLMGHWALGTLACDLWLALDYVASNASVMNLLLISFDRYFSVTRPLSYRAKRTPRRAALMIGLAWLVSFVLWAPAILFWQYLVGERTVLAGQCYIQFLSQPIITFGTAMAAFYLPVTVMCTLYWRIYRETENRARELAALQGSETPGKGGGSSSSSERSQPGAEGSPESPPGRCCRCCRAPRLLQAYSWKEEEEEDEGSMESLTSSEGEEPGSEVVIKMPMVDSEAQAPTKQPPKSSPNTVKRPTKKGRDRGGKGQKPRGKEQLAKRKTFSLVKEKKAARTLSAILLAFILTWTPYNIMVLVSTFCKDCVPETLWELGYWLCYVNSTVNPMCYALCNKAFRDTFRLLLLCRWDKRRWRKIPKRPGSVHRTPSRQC
Briefly: Calcium mobilization assay, rat M1 cell line. The data set is classed as cell-based. Summed up:
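Muscarinic receptor-expressing CHO cells were plated at 20,000 cells/well in medium without G418 the day before. They were loaded with 1.15 μM Fluo-4 AM for 45 min at 37 °C in HBSS with 20 mM HEPES and 2.5 mM probenecid. Test compound (10-point 1:3 series, top final 30 μM) was added for 2.5 min, then EC20 ACh for 1 min. Calcium flux was fitted with a four-parameter logistic curve.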

Data set [2] concerns the target T1, rat M1. Briefly: [3H]-NMS competition radioligand binding. Conditions: up to 30 μM, rat M1-CHO membranes. Summed up:
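Rat M1-CHO membranes (10 μg) were incubated with test compound (11-point 1:3 series, top final 30 μM) and 0.088 nM [3H]-NMS (Kd). Binding buffer was 20 mM HEPES, 10 mM MgCl2 and 100 mM NaCl, pH 7.4, for 1 h at room temperature with shaking. Nonspecific binding was defined with 10 μM atropine. Samples were filtered, washed three times with ice-cold Tris buffer and counted by scintillation.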

For the next data set, the system named is mice. Description: High dose phenotypic mouse seizure liability screen. The data set is classed as in vivo. The following applies: 100 mg/kg i.p., up to 3 h.
The nature of data set [3]: Plasma protein binding by equilibrium dialysis, human. In kind it is in vitro ADME. Conditions: pH 7.4. Summed up:
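Plasma spiked with test article was dialysed against 25 mM phosphate buffer, pH 7.4, by equilibrium dialysis for 4 h at 37 °C with shaking. Aliquots from each chamber were matrix-matched, extracted with ice-cold acetonitrile, centrifuged and quantified by LC/MS/MS.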
(In general: In equilibrium dialysis free small molecules cross a membrane that holds back macromolecules.)

In another data set the target is T2, cytochrome P450 1A2 (Homo sapiens, UniProt P05177).
T2 sequence (P05177 1-516): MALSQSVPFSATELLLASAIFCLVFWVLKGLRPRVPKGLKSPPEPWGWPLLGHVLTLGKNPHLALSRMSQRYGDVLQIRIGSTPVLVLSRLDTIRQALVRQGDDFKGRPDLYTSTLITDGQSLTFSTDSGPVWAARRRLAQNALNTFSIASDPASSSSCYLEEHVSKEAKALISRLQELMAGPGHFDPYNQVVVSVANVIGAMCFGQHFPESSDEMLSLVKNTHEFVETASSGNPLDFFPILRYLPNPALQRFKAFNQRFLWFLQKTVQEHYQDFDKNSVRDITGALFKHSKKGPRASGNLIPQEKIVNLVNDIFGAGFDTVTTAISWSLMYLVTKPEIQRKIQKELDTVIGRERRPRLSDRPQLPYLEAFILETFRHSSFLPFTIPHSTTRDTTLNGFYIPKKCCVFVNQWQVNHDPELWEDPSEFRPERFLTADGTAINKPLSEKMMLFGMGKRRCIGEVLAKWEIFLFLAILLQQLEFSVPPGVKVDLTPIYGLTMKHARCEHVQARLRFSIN
Briefly: CYP450 inhibition in human liver microsomes, 1A2. In kind it is in vitro ADME. (In general: Microsomes from liver hold many membrane-bound enzymes, among them those of drug oxidation.)

A further data set addresses cytochrome P450 2C9 (Homo sapiens, UniProt P11712). Description: CYP450 inhibition in human liver microsomes, 2C9. The data set is classed as in vitro ADME.
A further data set has as its target cytochrome P450 2D6 (Homo sapiens, UniProt P10635). Briefly: CYP450 inhibition in human liver microsomes, 2D6. In kind it is in vitro ADME.
Data set [4] can be described thus: Mouse plasma-brain exposure. The following applies: male, C57BL/6J, brain and plasma, intraperitoneal, 100 mg/kg. The data set is classed as in vivo. The gist of the method: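 Male C57BL/6J mice aged 7–9 weeks were dosed i.p. with test compound in 10% Tween 80 (1–10 mg/mL, 10 mL/kg). Brain and trunk blood were collected at 0.25 h. Brains were washed in cold saline and frozen on dry ice. EDTA plasma was separated, and both matrices were analysed by LC/MS/MS.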

A short description of data set [5]: Rat PK IV/PO crossover study. In kind it is in vivo. The gist of the method: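 Male Sprague–Dawley rats with carotid and jugular cannulae (n = 2) were dosed IV at 1.0 mg/kg in 10% EtOH, 50% PEG 400 and 40% saline. For oral dosing, fasted rats received 3 mg/kg by gavage as a microsuspension in 30% Captisol. Carotid blood was sampled from 0.117 to 24 h, and EDTA plasma was analysed by LC/MS/MS. Parameters came from noncompartmental analysis.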

Data set [6] has as its system 68 GPCRs, ion channels, and transporters. Briefly: Eurofins Lead Profiling panel. In kind it is binding. The following applies: @10 μM, 68 targets.
The subject of the next data set is rats. Briefly: Novel object recognition task. In kind it is in vivo, rat. Summed up:
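Male Sprague–Dawley rats were habituated to the arena. They received vehicle (10% Tween 80) or test compound at 1–10 mg/kg i.p. (1 mL/kg; n = 12) 30 min before a 10 min exposure to two identical objects. After 24 h, one object was replaced by a novel one and exploration was recorded for 3 min. A blinded observer scored exploration, and the recognition index was (novel − familiar)/total exploration time.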

Entries after “also recorded” stand apart in the source; their conditions may differ.

cytochrome P450 2C9, sequence (P11712 whole entry): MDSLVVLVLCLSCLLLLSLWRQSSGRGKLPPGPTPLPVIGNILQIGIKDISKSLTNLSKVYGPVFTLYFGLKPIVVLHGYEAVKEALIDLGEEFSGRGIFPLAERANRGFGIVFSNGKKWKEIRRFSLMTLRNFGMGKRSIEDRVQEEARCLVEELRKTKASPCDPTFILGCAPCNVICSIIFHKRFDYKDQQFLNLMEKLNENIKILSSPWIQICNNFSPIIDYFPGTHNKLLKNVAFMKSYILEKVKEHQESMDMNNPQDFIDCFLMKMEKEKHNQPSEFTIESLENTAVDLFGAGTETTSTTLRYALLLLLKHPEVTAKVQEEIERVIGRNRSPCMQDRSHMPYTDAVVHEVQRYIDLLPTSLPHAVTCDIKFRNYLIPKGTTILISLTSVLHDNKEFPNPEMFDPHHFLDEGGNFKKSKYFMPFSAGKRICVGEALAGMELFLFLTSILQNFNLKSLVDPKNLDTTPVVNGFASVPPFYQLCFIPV
cytochrome P450 2D6, sequence (P10635 whole entry): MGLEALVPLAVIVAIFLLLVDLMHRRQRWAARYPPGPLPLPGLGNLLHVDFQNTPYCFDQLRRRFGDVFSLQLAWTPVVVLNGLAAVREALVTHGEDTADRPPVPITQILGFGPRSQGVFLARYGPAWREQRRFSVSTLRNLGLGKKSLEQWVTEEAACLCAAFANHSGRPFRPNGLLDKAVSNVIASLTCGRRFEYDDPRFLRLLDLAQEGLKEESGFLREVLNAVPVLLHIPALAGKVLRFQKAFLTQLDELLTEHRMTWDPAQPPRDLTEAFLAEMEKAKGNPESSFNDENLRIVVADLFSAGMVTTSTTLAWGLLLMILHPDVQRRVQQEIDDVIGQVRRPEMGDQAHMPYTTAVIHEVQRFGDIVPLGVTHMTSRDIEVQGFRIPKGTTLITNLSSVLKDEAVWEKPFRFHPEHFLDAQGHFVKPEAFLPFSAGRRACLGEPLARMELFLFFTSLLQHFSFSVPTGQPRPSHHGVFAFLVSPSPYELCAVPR

In the case of `O=C(N[C@H]1CCCC[C@@H]1O)[C@H]1CN(Cc2ccc(-n3cccn3)cc2)c2ccccc2O1` [VU0486846, (2R)-N-[(1S,2S)-2-Hydroxycyclohexyl]-4-[(4-pyrazol-1-ylphenyl)-methyl]-2,3-dihydro-1,4-benzoxazine-2-carboxamide], the EC50 (commonly the concentration needed to bring the measured effect to its halfway point) was 0.234 µM on rat M1 [1] (M1 PAM pEC50, rat M1 cell line, high expression); 5.6 µM on rat M1 [1] (M1 agonist activity EC50, rat M1 cell line, compound alone); 5.37 µM on rat M1 [1] (M1 agonist activity pEC50, rat M1 cell line, compound alone); 0.253 µM at rat M1 [1] (Rat M1 CRC EC50, Figure 4B). For the same compound, at rat M1 [1] (rat M1 cell line, compound alone), the “M1 agonist activity, % ACh” value amounted to 26 ± 6 % ACh. Moreover, the “M1 PAM efficacy, % ACh Max” value at rat M1 [1] (rat M1 cell line, high expression) was determined as 83 ± 1 % ACh Max. Further, the “Inhibition of orthosteric [3H]-NMS binding” value on rat M1 [2] was “no displacement of [^3H]-NMS binding; also recorded: does not substantially inhibit binding”. For the same compound, in the data set on mice, the Seizure liability result was “devoid of seizure liability”. Further, the fraction unbound – broadly, free concentration divided by total concentration – at 4 h in data set [3] came out at 0.12. Besides, the concentration for half-maximal inhibition (IC50) (usually the concentration at which inhibition is half-maximal) at cytochrome P450 1A2 was above 30 µM; at cytochrome P450 2C9, 18.8 µM; against cytochrome P450 2D6, 29.8 µM. The Kp (as a rule, the ratio of the level in a tissue or fluid to that in plasma or blood) at 0.25 h in data set [4] was found to be 0.67. This compound also gave a Kp uu at 0.25 h in data set [4] of 0.17. Moreover, the half-life (in general, the time needed for the level to fall by half in the phase considered) in [5] (male, Sprague-Dawley, rat, plasma) is 1.2 h. Moreover, in [5] (male, Sprague-Dawley, rat, plasma, intravenous, 1 mg/kg), the Vd stood at 1.8 L/kg. Further, in [5] (male, Sprague-Dawley, rat, plasma, iv, 1 mg/kg), the clearance is 89 mL/min/kg. Also, the bioavailability – broadly, the share of a dose that reaches the circulation, judged against a reference dose that is usually intravenous – in data set [5] (male, Sprague-Dawley, rat, plasma, po, 3 mg/kg) came out at 95.9%. Also, the “Adverse events or cholinergic side effects in PK study” value in data set [5] (rat PK study) was “No adverse events or cholinergic side effects”. The inhibition (commonly how much of the control response was suppressed) at any target in the panel in data set [6] is reported as at most 50%. Moreover, the “Effect on recognition memory” value in the data set on rats (1–10 mg/kg i.p.) is reported as “dose-dependently enhanced recognition memory”. Moreover, the “minimum effective dose, novel object recognition” value with rats (i.p., 30 min pretreatment, memory assessed 24 h later) was 3 mg/kg.

(Values after article PMC6146057 (ACS chemical neuroscience, 2018).)
